Usually inhibition stands for the drop in the measured response relative to a control, in per cent. One may read the IC50 as the concentration needed to halve the response being measured. As a reminder, the inhibition in vivo is the drop in the measured response relative to a control, in per cent. A higher inhibition in vivo goes with strong suppression.

In experiment [1] the test system is THP-1. The experiment can be described thus: Antiinflammatory activity in human THP1 cells assessed as inhibition of LPS-induced TNFalpha at 10 uM by ELISA. It is filed as functional. In a few lines:
(§1)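 THP-1 cells grown in RPMI 1640 with 10% FBS, penicillin and streptomycin, then differentiated with PMA. After plating, cells took test compound or vehicle (0.5% DMSO) for 30 min at 37 °C. LPS (E. coli 0127:B8) was then added and plates were kept 24 h at 37 °C, 5% CO2. Supernatant TNF-α and IL-6 measured by ELISA. Percent inhibition was taken against control, and IC50 by nonlinear regression.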

The subject of experiment [2] is THP-1. As to the kind of experiment: Antiinflammatory activity in human THP1 cells assessed as inhibition of IL6 at 10 uM by ELISA. The experiment is classed as functional. In a few lines:
as §1
In general terms: In an ELISA, binding on a coated surface is turned into a signal by an enzyme label.

Experiment [3] has as its system THP-1. The experiment can be described thus: Cytotoxicity against human THP1 cells at 10 uM. It is filed as functional. The method in brief:
(§2)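 PMA-differentiated THP-1 cells in RPMI 1640 with 10% FBS were pretreated 30 min at 37 °C with compound or vehicle (0.5% DMSO). They were then stimulated with LPS for 24 h at 37 °C, 5% CO2. Viability was scored with CCK-8 in the same wells as the cytokine assay.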

Experiment [4] has as its target Phosphodiesterase 4 (Homo sapiens, UniProt P27815+Q08499+Q07343+Q08493). As to the kind of experiment: Inhibition of PDE4 in human U937 cells by cAMP SPA enzyme assay. The experiment is classed as cell-based. To be noted: u-937.
Experiment [5] has as its system PBMC. As to the kind of experiment: Antiinflammatory activity in […] PBMC assessed as inhibition of LPS-induced TNFalpha by ELISA. The experiment is classed as functional, cell-based. The settings on record: Homo sapiens.
Experiment [6] relates to THP-1. As to the kind of experiment: Antiinflammatory activity in human THP1 cells assessed as inhibition of LPS-induced TNFalpha at 30 uM by ELISA. It is filed as functional. The method in brief: as §1
The test system of experiment [7] is Trypanosoma cruzi. As to the kind of experiment: Antichagasic activity against Trypanosoma cruzi. The experiment is classed as functional, organism-based.
For experiment [8], the target named is Cyclin-dependent kinase 1/cyclin B1 (Homo sapiens, UniProt P06493). As to the kind of experiment: Inhibition of CDK1/cyclinB. The experiment is classed as protein-complex assay.
Experiment [9] deals with Escherichia coli. As to the kind of experiment: Antimicrobial activity against Escherichia coli. The experiment is classed as functional, organism-based.
Experiment [10] deals with Candida albicans. As to the kind of experiment: Antimicrobial activity against Candida albicans. The experiment is classed as functional, organism-based.
For experiment [11], the system named is Mus musculus. The experiment can be described thus: Inhibition of LPS-induced TNFalpha release in mouse at 20 mg/kg, po. It is filed as functional.
Experiment [12] addresses Mitogen-activated protein kinase 14 (Homo sapiens, UniProt Q16539). As to the kind of experiment: Inhibition of p38alpha MAPK.
The test system of experiment [13] is THP-1. As to the kind of experiment: Antiinflammatory activity in human THP1 cells assessed as inhibition of LPS-induced TNFalpha by ELISA. The experiment is classed as functional, cell-based. The method in brief:
as §1

In experiment [14] the test system is THP-1. The experiment can be described thus: Antiinflammatory activity in human THP1 cells assessed as inhibition of LPS-induced IL6 by ELISA. It is filed as functional, cell-based. In a few lines: as §1
Experiment [15] concerns THP-1. As to the kind of experiment: Cytotoxicity against human THP1 cells. It is filed as functional, cell-based. In a few lines:
as §2

Experiment [16] concerns THP-1. The experiment can be described thus: Antiinflammatory activity in human THP1 cells assessed as inhibition of LPS-induced IL6 at 1 uM by ELISA. The experiment is classed as functional. In a few lines:
as §1

For experiment [17], the system named is THP-1. As to the kind of experiment: Antiinflammatory activity in human THP1 cells assessed as inhibition of LPS-induced TNFalpha at 1 uM by ELISA. The experiment is classed as functional. In a few lines: as §1
The subject of experiment [18] is THP-1. As to the kind of experiment: Cytotoxicity against human THP1 cells at 1 uM. The experiment is classed as functional. The method in brief: as §2

Molecules are shown by their SMILES. Converted amounts (≈) assume the structure as drawn.

Sequence of Cyclin-dependent kinase 1/cyclin B1 (P06493 whole entry): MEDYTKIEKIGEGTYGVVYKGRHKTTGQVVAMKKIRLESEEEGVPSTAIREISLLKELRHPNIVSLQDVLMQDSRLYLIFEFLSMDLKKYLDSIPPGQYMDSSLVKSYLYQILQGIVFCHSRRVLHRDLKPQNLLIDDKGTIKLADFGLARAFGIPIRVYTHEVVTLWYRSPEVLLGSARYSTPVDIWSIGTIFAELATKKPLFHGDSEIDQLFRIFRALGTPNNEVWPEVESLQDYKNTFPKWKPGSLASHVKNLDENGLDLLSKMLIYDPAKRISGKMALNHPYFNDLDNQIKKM
Sequence of Cyclin-dependent kinase 1/cyclin B1 (P14635 whole entry, further chain): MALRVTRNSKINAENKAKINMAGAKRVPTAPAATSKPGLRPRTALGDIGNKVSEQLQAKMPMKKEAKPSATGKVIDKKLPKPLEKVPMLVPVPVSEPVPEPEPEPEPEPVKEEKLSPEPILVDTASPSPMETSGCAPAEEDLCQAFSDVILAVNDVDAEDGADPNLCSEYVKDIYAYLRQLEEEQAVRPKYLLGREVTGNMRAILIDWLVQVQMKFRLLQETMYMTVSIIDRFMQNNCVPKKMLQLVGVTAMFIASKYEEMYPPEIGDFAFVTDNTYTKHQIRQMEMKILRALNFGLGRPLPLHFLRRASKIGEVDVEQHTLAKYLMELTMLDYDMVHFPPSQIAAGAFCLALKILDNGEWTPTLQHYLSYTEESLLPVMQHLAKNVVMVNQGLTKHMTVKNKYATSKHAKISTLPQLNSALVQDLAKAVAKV
Sequence of Mitogen-activated protein kinase 14 (Q16539 whole entry): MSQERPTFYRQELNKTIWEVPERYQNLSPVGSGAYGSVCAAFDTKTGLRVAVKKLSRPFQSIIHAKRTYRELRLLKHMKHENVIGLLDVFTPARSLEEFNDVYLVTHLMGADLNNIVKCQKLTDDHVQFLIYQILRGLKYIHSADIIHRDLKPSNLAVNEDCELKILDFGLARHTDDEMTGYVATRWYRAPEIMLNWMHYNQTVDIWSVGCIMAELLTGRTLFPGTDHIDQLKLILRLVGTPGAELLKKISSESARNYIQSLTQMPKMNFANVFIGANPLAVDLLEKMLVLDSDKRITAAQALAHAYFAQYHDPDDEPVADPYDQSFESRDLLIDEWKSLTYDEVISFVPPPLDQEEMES

`O=c1[nH]c(=O)c2cc(CCCO)cnc2[nH]1`: the inhibition at 10 µM amounted to 0% in experiment [1], 37% in [2] and 12% in [3].

For the molecule `OCCCc1cnc2ncnn2c1`, the inhibition at 10 µM in experiment [1] is 4%; in [2], 43%; in experiment [3] it was 0%.

Take `Cc1ccc(-c2cc3ncc(C(=O)c4cc(C)ccc4O)cn3n2)cc1`: the inhibition at 10 µM stood at 0% in experiment [1], 9% in experiment [2] and 5% in experiment [3].

Regarding `CCn1ncc2cc(CCCO)cnc21`, the inhibition at 10 µM in experiment [1] is 0%; in [2] it was 45%; in [3], 8%.

Turning to `COc1ccc(-c2nn(-c3ccccc3)c3ncc(C(=O)c4cc(C)ccc4O)cc23)cc1`, the inhibition at 10 µM in experiment [1] turned out to be 0%; in [2], 49%; in experiment [3] it was 27%.

As to `Cc1ccc(O)c(C(=O)c2cnc3[nH]c(=O)[nH]c(=O)c3c2)c1`, the values for the inhibition at 10 µM in experiment [1], in [2] and in experiment [3] were 6%, 39% and 0%, respectively.

For `CCn1ncc2c(-c3cncc(Br)c3)c(C#N)c(C)nc21`, the figures for the half-maximal inhibitory concentration (IC50) in experiment [4] and in experiment [5] were > 1000 nM and 27 nM, respectively.

On to `COC[C@H](O)[C@@H](OC)[C@@H](OC)C1=CC2C(C)=NN(C)C2N=C1` (some centres not stated), for which the inhibition at 10 µM in [1] worked out at 20%; in [2], 35%; in experiment [3], 5%. Also, the inhibition at 30 µM in experiment [6] is 30%.

As for `CCO[C@@H](C1=CC2C(C)=NN(c3ccccc3)C2N=C1)[C@H](O)[C@@H](O)COC` (some centres not stated), the inhibition at 10 µM was 2% in experiment [1], 43% in experiment [2] and 8% in [3].

As to `COc1ccc(-c2nn(-c3ccccc3)c3ncc(CCCO)cc23)cc1`, the inhibition at 10 µM in experiment [1] came out at 12%; in experiment [2], 36%; in experiment [3], 10%.

As for `CCO[C@@H](C1=CC2C(c3ccc(O)cc3)=NN(c3ccccc3)C2N=C1)[C@H](O)[C@@H](O)CO` (some centres not stated), the results for the inhibition at 10 µM in experiment [1], in experiment [2] and in [3] were 0%, 40% and 5%, respectively.

Consider `Cc1nn(-c2ccccc2)c2ncc(CCCO)cc12`, for which the inhibition at 10 µM in [1] is 8%; in [2] it was 19%; in experiment [3], 16%.

For `Cc1cc(C)c(O)c(C(=O)c2cnc3c(c2)c(C)nn3-c2ccccc2)c1`, the inhibition at 10 µM worked out at 0% in experiment [1], 44% in [2] and 14% in experiment [3].

Take `Cc1ccc(O)c(C(=O)c2cnc3c(c2)c(C)nn3C)c1`: the figures for the inhibition at 10 µM in experiment [1], in experiment [2] and in experiment [3] were 0%, 60% and 41%, respectively.

As to `OCCCc1cnc2nc3ccccc3n2c1`, the figures for the inhibition at 10 µM in experiment [1], in [2] and in [3] were 0%, 18% and 9%, respectively.

On to `Cc1ccc(O)c(C(=O)c2cnc3onc(-c4ccccc4)c3c2)c1`, for which the figures for the inhibition at 10 µM in experiment [1], in experiment [2] and in experiment [3] were 0%, 63% and 25%, respectively.

On to `Cc1ccc(O)c(C(=O)c2cnc3c(c2)c(C)nn3-c2ccccc2)c1`, for which the values for the inhibition at 10 µM in [1], in [2] and in experiment [3] were 0%, 54% and 39%, respectively.

In experiment [7], `Cc1nn(-c2ccccc2)c2nc(-c3ccccc3)cc(C(=O)N/N=C/c3ccc(O)cc3)c12` returned a half-inhibitory concentration (IC50) of 1.9 µg/mL (≈ 4.25 µM).

With `CCO[C@@H](C1=CC2C(C)=NN(c3ccccc3)C2N=C1)[C@H](OC)[C@@H](O)COC` (some centres not stated), the results for the inhibition at 10 µM in experiment [1], in [2] and in experiment [3] were 19%, 44% and 4%, respectively. For the same molecule, in experiment [6], the inhibition at 30 µM was 30%.

As to `CCn1ncc2c(-c3cncc(C)c3)c(/C=C/C(=O)O)cnc21`, the IC50 is > 1000 nM in experiment [4] and 15.7 nM in [5].

As to `CC(=O)OCCCc1cnc2ccnn2c1`, the inhibition at 10 µM in [1] came out at 13%; in [2] it was 66%; in experiment [3], 0%.

With `Cc1nn(C)c2ncc(CCCO)cc12`, the results for the inhibition at 10 µM in experiment [1], in [2] and in [3] were 6%, 27% and 7%, respectively.

For `Cc1ccc(-c2cc3ncc(CCCO)cn3n2)cc1`, the figures for the inhibition at 10 µM in experiment [1], in experiment [2] and in [3] were 0%, 0% and 9%, respectively.

Turning to `CC(=O)OCCCc1cnc2ncnn2c1`, the inhibition at 10 µM stood at 7% in [1], 45% in experiment [2] and 0% in experiment [3].

Turning to `CCn1ncc2cc(CCCOC(C)=O)cnc21`, the inhibition at 10 µM came out at 0% in experiment [1], 16% in [2] and 13% in experiment [3].

Regarding `CCNCc1cncc(-c2cnc3c(c2)C(c2nc4cc(F)ccc4[nH]2)N=N3)c1` (configuration not stated), the IC50 in experiment [8] turned out to be 0.7 nM.

Turning to `CCO[C@@H](C1=CC2C(C)=NN(c3ccccc3)C2N=C1)[C@H](O)[C@@H](O)CO` (some centres not stated), the inhibition at 10 µM in [1] was 3%; in experiment [2], 44%; in [3] it was 9%.

On to `COc1cc(-c2cc(-c3ccc(Cl)c(Cl)c3)nc3[nH]nc(C)c23)cc(OC)c1OC`, for which the IC50 worked out at 22000 nM in [9] and 18000 nM in experiment [10].

For the molecule `COc1ccc(C(=O)NN2CCOCC2)cc1-c1n[nH]c2nc(Nc3ccc(F)cc3F)ccc12`, the inhibition in vivo at 20 mg/kg in experiment [11] is 97%. The same molecule yielded an IC50 in experiment [12] of 0.7 nM.

With `Cc1nn(C)c2ncc(C(=O)c3cc(F)ccc3O)cc12`, the results for the inhibition at 10 µM in experiment [1], in experiment [2] and in experiment [3] were 0%, 34% and 19%, respectively.

Consider `Cc1ccc(O)c(C(=O)c2cnc3onc(C)c3c2)c1`, for which the inhibition at 10 µM in experiment [1] is 5%; in experiment [2], 58%; in experiment [3], 16%. For the same molecule, the concentration for half-maximal inhibition (IC50) was > 100000 nM in experiment [13], 160 nM in experiment [14] and > 100000 nM in experiment [15].

Regarding `COC[C@H](O)[C@@H](OC)[C@@H](OC)c1cnc2cc(-c3ccc(C)cc3)nn2c1`, the inhibition at 10 µM in experiment [1] is 18%; in experiment [2] it was 34%; in [3] it was 3%. In addition, the inhibition at 30 µM in [6] was 30%.

On to `Cc1ccc(O)c(C(=O)c2cnc3nc4ccccc4n3c2)c1`, for which the figures for the inhibition at 10 µM in experiment [1], in experiment [2] and in experiment [3] were 5%, 32% and 37%, respectively.

With `CCO[C@@H](C1=CC2C(c3ccc(OC)cc3)=NN(c3ccccc3)C2N=C1)[C@H](OC)[C@@H](O)COC` (some centres not stated), the values for the inhibition at 10 µM in experiment [1], in experiment [2] and in experiment [3] were 15%, 35% and 6%, respectively. Also, in [6], the inhibition at 30 µM amounted to 30%.

As to `C[C@@H]1C[C@H]2[C@@H]3CCC4=CC(=O)C=C[C@]4(C)[C@@]3(F)[C@@H](O)C[C@]2(C)[C@@]1(O)C(=O)CO` [DEXAMETHASONE], the IC50 is 50 nM in experiment [13], 7 nM in [14] and > 100000 nM in experiment [15]. Besides, the inhibition at 1 µM stood at 94% in experiment [16], 72% in [17] and 0% in experiment [18].

These data come from ChEMBL document CHEMBL1155871, “Synthesis and evaluation of pyrazolo[3,4-b]pyridines and its structural analogues as TNF-alpha and IL-6 inhibitors” (Bioorg Med Chem, 2008).
